Results reported in ChEMBL document CHEMBL3526154, “Metabolism, pharmacokinetics, tissue distribution, and stability studies of the prodrug analog of an anti-hepatitis B virus dinucleoside phosphorothioate” (Drug Metab Dispos, 2012).

Legend:
Format in all cases: ADME, organism-based
Conditions in all cases: in vivo
Rattus norvegicus [1] = assay: Drug recovery in male Sprague-Dawley rat at 10 mg/kg, iv administered as bolus dose measured after 24 hrs by liquid scintillation counting analysis; design: dose 10 mg/kg, route intravenous
Procedure, shortened: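 Rats got a single i.v. bolus or oral gavage dose of [³⁵S]-prodrug at 5 ml/kg over a 24 h study. Radioactivity in blood, tissues, carcass, urine and feces measured by liquid scintillation counting. Total recovery given as % of administered dose at 24 h.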

Rattus norvegicus [2] = assay: Cmax in female Sprague-Dawley rat at 10 mg/kg, iv administered as bolus dose by liquid scintillation counting analysis; design: dose 10 mg/kg, route intravenous
Procedure, shortened: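 Single dose of [³⁵S]-labelled prodrug to rats, i.v. tail-vein bolus in 25% PEG 400/75% saline or oral gavage in 0.05 M citric acid buffer pH 2.5, 5 ml/kg. Retro-orbital blood into EDTA at 1, 4 or 24 h; plasma by centrifugation. Radioactivity by liquid scintillation counting as µg-Eq/ml. Noncompartmental sparse-sampling analysis gives Cmax and AUC; nine rats per sex.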

[3] = Drug excretion in male Sprague-Dawley rat feces at 10 mg/kg, iv administered as bolus dose measured at 1 to 4 hrs post-dose by liquid scintillation counting analysis; design: dose 10 mg/kg, route intravenous
Procedure, shortened: (§1)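 Single [³⁵S]-prodrug dose to rats, i.v. tail-vein bolus (PEG 400/saline vehicle) or oral gavage (citric acid buffer pH 2.5), 5 ml/kg. Urine and feces collected ~1, 4 and 24 h postdose. Radioactivity counted by liquid scintillation and expressed as % of administered dose. Mean and S.D. from nine rats per sex.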

[4] = Drug excretion in male Sprague-Dawley rat urine at 10 mg/kg, po administered as single dose measured at 0 to 24 hrs post-dose by liquid scintillation counting analysis; design: dose 10 mg/kg, route oral; procedure, shortened: as §1

With CO[C@@H]1[C@H](OP(=O)(OC[C@H]2O[C@@H](n3cnc4c(N)ncnc43)C[C@@H]2O)[35S]COC(=O)OC(C)C)[C@@H](CO)O[C@H]1n1ccc(=O)[nH]c1=O (some centres undefined) as the compound, how does the Drug recovery (Rattus norvegicus [1]) read?
Its Drug recovery is 83.7%.

And the Cmax (Rattus norvegicus [2])?
The Cmax was 4.49 ugequiv/ml.

And the Drug excretion [3]?
The Drug excretion was 0.01%.

And the Drug excretion [4]?
Its Drug excretion is 34.59%.
